Bioassay records (PubChem)
Pf gametocyte = inhibitors of late stage P. falciparum gametocyte viability; P. falciparum stage V gametocytes, ATP luminescence, 24 h; inhibition, % at 10.9 µM; AID 743093; 0.065% of 150,000 active;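 active = inhibition above the mean plus 3 SD of compounds within the control limits, set per campaign, cut at about 38% in these data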;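 also: 0% = DMSO wells and 100% = medium only without gametocytes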
Calb biofilm kill = mixtures killing C. albicans biofilm | 0.02% of 120,000 active | inhibition, % at 7.6 µM | AID 1242 | C. albicans biofilm persisters + clotrimazole, fluorescence viability; primary screen in compound mixtures of four per well;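 also: compounds exposed to preformed 24 h biofilms for 48 h; 0% = untreated biofilm control and 100% = clotrimazole plus chlorhexidine kill blank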
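Assay system: C. albicans biofilms / Medium: RPMI/MOPS medium, pH 7.0 / Schedule: biofilm formation 24 h, compound exposure 48 h, 37 °C / Measured by: Alamar Blue fluorescence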
ROMK mod = human ROMK K+ channel modulation, primary screen. P48048. Tet-inducible ROMK, thallium flux fluorescence; actives lie on both sides. B-score at 10 µM. 2% of 130,000 active;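 active = signal ratio slope over the read window, or its plate-corrected B-score, at least 3 SD from the plate mean, either direction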;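 also: B-score of the F/F0 ratio slope over 7 to 12 s after thallium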
Target sequence (P48048 whole entry, looked up): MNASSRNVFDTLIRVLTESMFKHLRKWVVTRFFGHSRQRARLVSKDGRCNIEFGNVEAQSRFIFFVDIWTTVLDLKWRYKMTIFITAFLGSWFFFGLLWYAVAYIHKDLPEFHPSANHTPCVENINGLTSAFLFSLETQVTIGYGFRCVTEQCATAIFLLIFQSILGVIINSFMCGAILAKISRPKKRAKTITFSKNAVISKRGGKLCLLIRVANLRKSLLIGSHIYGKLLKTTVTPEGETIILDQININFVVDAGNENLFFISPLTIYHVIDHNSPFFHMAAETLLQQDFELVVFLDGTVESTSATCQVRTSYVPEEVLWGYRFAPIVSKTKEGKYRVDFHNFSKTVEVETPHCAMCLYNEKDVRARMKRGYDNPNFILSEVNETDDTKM
ROMK retest = retested hit modulating human ROMK potassium channel. shares compounds with ROMK mod. ROMK thallium flux, fluorescence ratio; stronger effect = lower value. normalized thallium flux (F/F0 slope) at 10 µM. 54% of 3,000 active;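 active = Flux at 10 µM at least 3 SD below or above vehicle control mean in one or both replicates; inconclusive = no clear call, values can overlap the other calls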
* = called active by the depositor; ? = inconclusive; / = no result given. Many of the other results were omitted from the sample, so hits are more common in it than they were.

SMILES	Pf gametocyte	Calb biofilm kill	ROMK mod	ROMK retest
O=C(CCN1C(=O)C2C3C=CC(C3)C2C1=O)N1CCN(c2ccc([N+](=O)[O-])cc2)CC1 (stereo not drawn)	-41.5	14.6	-2.21	0.0878
O=C(CN1CCC(c2nc3ccccc3s2)CC1)NCc1cccs1	23.7	/	/	0.0605*
Fc1cc(NCc2ccccc2)nc(NCc2ccccc2)n1	-2.2	3.6	-5.75*	0.05*
C/C(=N\Nc1nc(C(=O)O)cs1)c1ccccc1	11.8	10.9	/	0.0769
CC(=O)c1ccc2cccc3c2c1N=CN3C	/	/	/	0.049*
CC(C)(C)n1nnnc1C(c1ccc(Cl)cc1)N1CCCc2ccccc21 (stereo not drawn)	9.1	/	/	/
O=Cc1ccc(N2CCCC2)c([N+](=O)[O-])c1	-16.9	4.8	-0.0394	/
CCOC(=O)c1ccc2c(c1)N(CC#N)C(=O)C(C)(C)O2	11.6	11.2	0.243	/
Cc1noc(C)c1COC(=O)c1cccc(N(C)C)c1	20.8	16.3	-1.31	/
S=C(Nc1ccc(Oc2ccccc2)cc1)Nc1cccnc1	2.5	/	/	/
O=C(CN1C(=O)C2C3CC(C(Br)C3Br)C2C1=O)N1CCN(Cc2ccccc2)CC1 (stereo not drawn)	4.2	16.5	/	/
CCCC1(C(=O)OC)NC(c2cccc(F)c2)C2C(=O)N(CC)C(=O)C21 (stereo not drawn)	/	/	/	0.0713
Clc1cc(Br)ccc1OCCCNCc1ccccc1	/	14.5	-4.28*	0.0592*
C[C@@H]1CN(c2nc3nonc3nc2N2CCSCC2)C[C@H](C)O1	6.6	-2.8	0.62	/
COc1cccc(NC(=O)c2cccc(C)c2[N+](=O)[O-])c1	-16.9	11.2	4.29*	0.0819
CN1CCCN(Cc2ccccc2Br)CC1	-8.0	/	/	/
CCC1(c2ccccc2)NC(=O)N(Cc2ccc(C(=O)OC)cc2)C1=O (stereo not drawn)	-6.0	14.9	/	/
Cc1ccc(/C=C(\C#N)C(=O)NC(C)C)o1	7.0	13.5	0.0221	/
Cc1cc(/C=N/NC(=O)c2ccsc2)c(C)n1-c1cnccn1	/	15.4	0.188	0.0777
COC(=O)c1ccccc1S(=O)c1snnc1C (stereo not drawn)	-26.8	17.1	0.0178	/
COCCn1c(-c2ccc(OC)cc2)nc2ccccc21	/	/	-0.126	/
CCCn1c(=N)n(CC(=O)c2ccc([N+](=O)[O-])cc2)c2ccccc21	-16.1	5.9	-4.36*	0.0716
O=S1CCCSC1c1cccnc1 (stereo not drawn)	/	/	0.0571	0.0764
CN(C)S(=O)(=O)c1ccc(C(=O)N2CCOCC2)cc1	-9.0	/	0.977	/
O=C1C=C(c2ccc3ccccc3c2)C[C@@H](c2ccc(F)cc2)C1	-27.4	/	/	/
SMILES	Pf gametocyte	Calb biofilm kill	ROMK mod	ROMK retest
O=C1N=C(N2CCOCC2)S/C1=C/c1ccc(-c2ccccc2Cl)o1	7.4	/	/	0.0561*
Cn1c(N)c(C(=O)COC(=O)c2cccnc2Cl)c(=O)n(C)c1=O	/	-2.8	/	0.0789
O=C1OC(/C=C/c2ccc(Cl)cc2)=NC/1=C/c1ccco1	-6.2	10.8	-0.383	/
COc1ccc(CNC(=O)c2csc(Cc3ccccc3)n2)cc1	16.8	/	/	0.0743
CCN(CC)c1ccc(NC(=O)CN2CCN(S(=O)(=O)c3cc(Cl)ccc3OC)CC2)cc1	/	/	-1.93	/
COc1ccc(NC(=O)c2cc(-c3cccc(OC)c3)on2)cc1	4.3	9.2	-4.42*	0.0807
O=C(NCC(c1cccs1)N1CCOCC1)c1ccccc1NS(=O)(=O)c1ccc(Cl)c([N+](=O)[O-])c1 (stereo not drawn)	/	9.9	/	/
COc1ccc(C(=O)/C=C/C(=O)N(Cc2ccccc2)C(C(=O)NC2CCCCC2)c2ccncc2)c(O)c1 (stereo not drawn)	-3.0	5.8	-2.43	/
Cc1ccc(N2C(=O)[C@@H]3C(c4cccnc4)=NO[C@@H]3C2=O)cc1	-7.5	3.0	/	0.0867
COc1ccc(C(c2nnnn2Cc2ccc(F)cc2)N2CCN(c3ccc(OC)cc3)CC2)cc1 (stereo not drawn)	15.6	/	-0.0775	/
CCN1C(=O)/C(=C\C(=O)c2cccs2)c2cc(Br)ccc21	9.1	17.3	-2.22	/
Cc1cc(C)c(C#N)c(Oc2ccc(F)cc2)n1	/	/	/	0.0834
CC(C)C12CN3CC(C(C)C)(CN(C1)C3c1ccc([N+](=O)[O-])o1)C2=O (stereo not drawn)	13.9	11.8	-0.246	/
CCSc1ncnc2c1sc1nc(-c3ccco3)c3c(c12)CC(C)(C)OC3	/	/	/	0.0799
CC(C)(C)C(=O)/C(C#N)=C/c1cccs1	-4.4	16.1	-0.777	/
CSc1nc2ccc(S(=O)(=O)N3CCCCC3)cc2s1	/	/	0.000138	/
C=CCn1c(=O)c(C(=O)NCc2ccccc2Cl)c(O)c2ccccc21	-4.8	/	/	/
O=C(N/N=C/c1ccc(N2CCCCC2)o1)c1ccccc1[N+](=O)[O-]	19.8	2.7	1.63	/
